ChEMBL document CHEMBL1140336, “Synthesis, structure-activity relationships, and biological evaluation of fatty alcohol phosphates as lysophosphatidic acid receptor ligands, activators of PPARgamma, and inhibitors of autotaxin” (J Med Chem, 2005)

Experiments:
[1] = biological target: T1, Lysophosphatidic acid receptor 3 (Homo sapiens, UniProt Q9UBY5); assay: Inhibition of LPA-induced calcium transients in RH7777 rat hepatoma cells expressing LPA3 receptor; No effect; format: functional, cell-based
T1 sequence (Q9UBY5 whole entry): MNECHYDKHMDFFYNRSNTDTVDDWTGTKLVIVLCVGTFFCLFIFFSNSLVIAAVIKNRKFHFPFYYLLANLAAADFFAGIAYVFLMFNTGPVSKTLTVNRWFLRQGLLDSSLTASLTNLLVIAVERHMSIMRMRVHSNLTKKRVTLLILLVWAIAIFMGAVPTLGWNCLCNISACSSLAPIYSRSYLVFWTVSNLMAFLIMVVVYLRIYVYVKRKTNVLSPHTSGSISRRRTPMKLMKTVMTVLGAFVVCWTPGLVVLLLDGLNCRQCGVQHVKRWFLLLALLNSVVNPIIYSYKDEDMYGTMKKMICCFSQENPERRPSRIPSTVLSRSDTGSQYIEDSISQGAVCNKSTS
Procedure, shortened: (§1)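 Fura-2 Ca2+ assay. RH7777 cells stably expressing LPA1, LPA2 or LPA3, or PC-3 cells (endogenous LPA1-3), seeded at 50000 cells/well on poly-D-lysine and grown overnight. Serum-starved in modified Krebs, pH 7.4, for 6-8 h (PC-3: 12 h), then Fura-2 AM loaded for 35 min. Compound added at 15 s; wells read 80-120 s. Transient taken as peak minus baseline 340/380 ratio. Antagonism: LPA 18:1 coapplied; highest concentration 30 μM.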

[2] = biological target: T1, Lysophosphatidic acid receptor 3; assay: Binding affinity for Lysophosphatidic acid receptor 3 expressed in RH7777 rat hepatoma cells; format: cell-based; procedure, shortened: as §1
[3] = biological target: T1, Lysophosphatidic acid receptor 3; assay: (§2) Inhibition of LPA-induced calcium transients in RH7777 rat hepatoma cells expressing LPA3 receptor; format: functional, cell-based; procedure, shortened: as §1
[4] = biological target: T2, Lysophosphatidic acid receptor 2 (Homo sapiens, UniProt Q9HBW0); assay: Inhibition of LPA-induced calcium transients in RH7777 rat hepatoma cells expressing LPA2 receptor; No effect; format: functional, cell-based; procedure, shortened: as §1
[5] = biological target: T3, Lysophosphatidic acid receptor 1 (Homo sapiens, UniProt Q92633); assay: (§3) Inhibition of LPA-induced calcium transients in RH7777 rat hepatoma cells expressing LPA1 receptor; format: functional, cell-based; procedure, shortened: as §1
[6] = biological target: T3, Lysophosphatidic acid receptor 1; assay: Inhibition of LPA-induced calcium transients in RH7777 rat hepatoma cells expressing LPA1 receptor; Not effect; format: functional, cell-based; procedure, shortened: as §1
[7] = biological target: T3, Lysophosphatidic acid receptor 1; assay: Binding affinity for Lysophosphatidic acid receptor 1 expressed in RH7777 rat hepatoma cells; format: cell-based; procedure, shortened: as §1
[8] = biological target: T3, Lysophosphatidic acid receptor 1; assay: (§4) Inhibition of LPA-induced calcium transients in RH7777 rat hepatoma cells expressing LPA1 receptor; No effect; format: functional, cell-based; procedure, shortened: as §1
[9] = biological target: T3, Lysophosphatidic acid receptor 1; assay: as §4; format: functional, cell-based; remark: listed apart in the source
[10] = Inhibition of LPA-induced calcium transients in PC-3 cells; format: functional, cell-based, Homo sapiens; settings: Homo sapiens, PC-3; read-out: IC50
Procedure, shortened: (§5)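 PC-3 human prostate cancer cells, which express LPA1-3 endogenously, 50000 cells/well. Serum-starved 12 h in modified Krebs, loaded with Fura-2 AM, read in a FlexStation. Ca2+ transient = 340/380 ratio peak minus baseline. Agonism (Emax as % of maximal LPA 18:1 response) and inhibition of LPA-induced transients were measured.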

[11] = Binding affinity for Lysophosphatidic acid receptor in PC-3 cells; format: cell-based, Homo sapiens; procedure, shortened: as §1
Homo sapiens [12] = species: Homo sapiens; assay: Maximal shape change of human platelets induced by the compound; format: functional
Procedure, shortened: (§6)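 Washed human platelets, aspirin-treated and isolated with apyrase, at 4 × 10^5/μL in HEPES buffer pH 7.4, stirred at 37 °C. Lipids given as BSA complexes (4:1). Shape change read as the fall in light transmission in an aggregometer. […] Mean ± SD across different donors.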

Homo sapiens [13] = species: Homo sapiens; assay: Inhibitory concentration of compound (after 5 min of incubation) against LPA human platelets
Homo sapiens [14] = species: Homo sapiens; assay: (§7) Concentration of compound (after 5 min of addition) that induce LPA expressed in human platelets; format: functional; procedure, shortened: as §6
[15] = Percent maximal efficacy in PC-3 cells; format: functional, Homo sapiens; procedure, shortened: as §5
[16] = biological target: T1, Lysophosphatidic acid receptor 3; assay: as §2; format: functional, cell-based; remark: listed apart in the source
[17] = biological target: T3, Lysophosphatidic acid receptor 1; assay: Maximal efficacy in induction of [Ca2+] transients in RH7777 rat hepatoma cells expressing LPA1 receptor; format: functional, cell-based
Procedure, shortened: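 Agonist mode in RH7777 cells stably expressing the named LPA receptor, serum-starved 6-8 h, Fura-2 AM loaded. Increasing compound concentrations were added alone and the Ca2+ transient was read as the 340/380 ratio peak minus baseline. Emax = compound maximal response as a percentage of the LPA 18:1 maximal response.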

[18] = biological target: T3, Lysophosphatidic acid receptor 1; assay: as §3; format: functional, cell-based; remark: listed apart in the source
[19] = biological target: T2, Lysophosphatidic acid receptor 2; assay: (§8) Inhibition of LPA-induced calcium transients in RH7777 rat hepatoma cells expressing LPA2 receptor; format: functional, cell-based
[20] = Inhibition of LPA expressed in PC-3 cells; No effect; format: functional, cell-based, Homo sapiens; procedure, shortened: as §1
[21] = Inhibition of LPA-induced calcium transients in PC-3 cells; No effect; format: functional, cell-based, Homo sapiens; procedure, shortened: as §1
[22] = biological target: T2, Lysophosphatidic acid receptor 2; assay: Inhibition of LPA-induced calcium transients in RH7777 rat hepatoma cells expressing LPA2 receptor;No effect; format: functional, cell-based; procedure, shortened: as §1
Homo sapiens [23] = species: Homo sapiens; assay: as §7; format: functional; remark: listed apart in the source
[24] = biological target: T2, Lysophosphatidic acid receptor 2; assay: as §8; format: functional, cell-based; procedure, shortened: as §1; remark: listed apart in the source
[25] = biological target: T2, Lysophosphatidic acid receptor 2; assay: Binding affinity for Lysophosphatidic acid receptor 2 expressed in RH7777 rat hepatoma cells; format: cell-based; settings: read-out: Ki

T3 sequence (Q92633 whole entry): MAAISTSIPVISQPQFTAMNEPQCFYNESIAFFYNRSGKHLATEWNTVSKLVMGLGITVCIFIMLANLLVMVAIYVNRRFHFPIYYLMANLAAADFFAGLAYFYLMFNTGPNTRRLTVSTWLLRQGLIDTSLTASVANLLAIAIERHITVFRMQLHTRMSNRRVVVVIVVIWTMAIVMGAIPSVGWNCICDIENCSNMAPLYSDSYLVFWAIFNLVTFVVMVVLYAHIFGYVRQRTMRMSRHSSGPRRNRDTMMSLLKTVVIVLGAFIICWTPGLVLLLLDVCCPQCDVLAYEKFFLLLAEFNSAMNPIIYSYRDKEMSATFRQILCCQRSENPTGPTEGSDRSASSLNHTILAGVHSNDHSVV
T2 sequence (Q9HBW0 whole entry): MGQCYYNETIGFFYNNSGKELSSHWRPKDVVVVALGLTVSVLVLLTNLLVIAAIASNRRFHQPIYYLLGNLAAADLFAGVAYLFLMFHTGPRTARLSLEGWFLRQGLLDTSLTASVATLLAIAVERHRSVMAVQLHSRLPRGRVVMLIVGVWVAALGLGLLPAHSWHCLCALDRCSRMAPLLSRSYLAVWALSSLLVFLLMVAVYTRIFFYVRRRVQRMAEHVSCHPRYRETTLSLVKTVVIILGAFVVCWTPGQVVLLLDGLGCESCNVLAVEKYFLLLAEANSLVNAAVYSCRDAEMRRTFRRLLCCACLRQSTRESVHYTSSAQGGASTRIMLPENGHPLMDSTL

SMILES | EC50 [1] | Ki [2] [nM] | IC50 [3] [nM] | EC50 [4] | IC50 [4] | IC50 [5] [nM] | EC50 [8] | IC50 [9] | IC50 [10] [nM] | Ki [11] [nM] | Emax (Homo sapiens [12]) [%] | IC50 (Homo sapiens [13]) [nM] | EC50 (Homo sapiens [14]) [nM] | also measured
CCCCCCCC(=O)OC[C@H](COP(=O)(O)OP(=O)(O)O)OC(=O)CCCCCCC | Not Active | 202 | 454 | Not Active | Not Active | 5500 |  |  |  |  |  |  |  | EC50 [6]: Not Active; Ki [7]: 4300 nM
CCCCCCCCCCOP(O)(O)=S [THIOPHOSPHORIC ACID DECYL ESTER] | Not Active |  |  |  | Not Active |  | Not Active | Not Active | 1220 | 521 |  |  |  | 
CCCCCCCCCCCCOP(=O)(O)O [PHOSPHORIC ACID MONODODECYL ESTER] | Not Active | 61 | 128 |  | Not Active | 2800 | Not Active |  |  |  | 94 | 160 | 250 | Ki [7]: 1350 nM
CCCCCCCCCCCCCCC(F)(F)P(=O)(O)O | Not Active |  |  |  | Not Active |  | Not Active |  |  |  |  |  |  | 
CCCCCCCCCCCCCCCC(=O)N[C@@H](COP(=O)(O)O)C(=O)O |  |  |  | Not Active | Not Active |  |  |  |  |  |  |  |  | Emax [15]: 42%; EC50 [16]: 1600 nM; IC50 [1]: Not Active; Emax [17]: 100%; EC50 [18]: 1850 nM
CCCCCCCC/C=C/CCCCCCCCOP(O)(O)=S |  |  |  |  | Not Active |  |  | Not Active |  |  | 1.12 | 18 | 16 | Emax [15]: 30%; EC50 [16]: 546 nM; IC50 [1]: Not Active; EC50 [19]: 244 nM; EC50 [18]: 193 nM
CCCCCCCCCCCCCCCCCCP(=O)(O)O | Not Active |  |  | Not Active | Not Active |  | Not Active | Not Active |  |  |  |  |  | IC50 [1]: Not Active; IC50 [20]: Not Active; EC50 [21]: Not Active
CCCCCCCCCCCCCCOP(=O)(O)O [PHOSPHORIC ACID MONOTETRADECYL ESTER] | Not Active | 211 | 422 | Not Active |  | 2300 | Not Active |  |  |  | 87 | 420 | 430 | IC50 [22]: Not Active; Ki [7]: 1080 nM
CCCC/C=C/CCCCCCCCOP(=O)(O)O | Not Active | 58 | 96 |  | Not Active |  | Not Active |  | 241 | 123 |  |  |  | EC50 [19]: 397 nM
CCCCCCCCCCCCCCCC(=O)OC[C@@H](O)COP(=O)(O)O |  |  |  |  |  |  |  |  |  |  | 120 | 17 | 10 | 
CC/C=C/CCCCCCCCOP(O)(O)=S | Not Active | 14 | 27 |  | Not Active |  | Not Active | Not Active | 2970 | 1460 | 73 | 700 |  | Emax [15]: 27%; EC50 (Homo sapiens [23]): 1000 nM; EC50 [19]: 677 nM
CCCCCCCCCCCCCCP(=O)(O)O | Not Active | 1120 | 3100 | Not Active |  | ~10000 | Not Active |  | 9670 | 4620 | 0 | 33000 |  | IC50 [24]: 5500 nM; Ki [25]: 3550 nM
CCCCCCCCCCCCOP(O)(O)=S [THIOPHOSPHORIC ACID DODECYL ESTER] | Not Active |  |  |  | Not Active |  | Not Active | Not Active | 2840 | 1300 |  |  |  | 
